A short description of data set [1]: Permeability of the compound at 10 uM after 30 mins by PAMPA. The class given is ADME. As to conditions: read-out: permeability.
Data set [2] is described as follows: Half life in CD-1 mouse liver microsomes by UPLC-MS analysis. It counts as ADME.
The nature of data set [3]: Half life in rat liver microsomes by UPLC-MS analysis. It counts as ADME.
Data set [4] can be described thus: Half life in human liver microsomes by UPLC-MS analysis. It counts as ADME.
The nature of data set [5]: Half life in dog liver microsomes by UPLC-MS analysis. It counts as ADME, Canis lupus familiaris.
A short description of data set [6]: Intrinsic clearance in CD-1 mouse liver microsomes after 0.5 to 4 hrs by UPLC-MS analysis. It counts as ADME. As to conditions: read-out: CLH.
Data set [7] in a line: Intrinsic clearance in rat liver microsomes after 0.5 to 4 hrs by UPLC-MS analysis. The conditions noted are these: read-out: CLH. It counts as ADME.
Data set [8] is described as follows: Intrinsic clearance in human liver microsomes after 0.5 to 4 hrs by UPLC-MS analysis. It counts as ADME. As to conditions: read-out: CLH.
Data set [9] can be described thus: Intrinsic clearance in dog liver microsomes after 0.5 to 4 hrs by UPLC-MS analysis. As to conditions: read-out: CLH. It counts as ADME, Canis lupus familiaris.
The test system of data set [10] is Plasma. Put plainly: Stability in mouse plasma assessed as compound stability time by UPLC-MS analysis. The class given is ADME, cell-free.
The subject of data set [11] is Plasma. Put plainly: Stability in rat plasma assessed as compound stability time by UPLC-MS analysis. The class given is ADME, cell-free.
The test system of data set [12] is Plasma. Put plainly: Stability in human plasma assessed as compound stability time by UPLC-MS analysis. It counts as ADME, cell-free.
Data set [13] can be described thus: Stability of the compound in phosphate buffered saline assessed as compound stability time at pH 7.4 by UPLC-MS analysis. The class given is physicochemical. The conditions noted are these: buffer.
Data set [14] can be described thus: Stability of the compound in phosphate buffered saline assessed as compound stability time at pH 5 by UPLC-MS analysis. It counts as physicochemical. As to conditions: buffer.
The nature of data set [15]: Stability of the compound in phosphate buffered saline assessed as compound stability time at pH 3 by UPLC-MS analysis. The conditions noted are these: buffer. The class given is physicochemical.
Data set [16] in a line: Half life of the compound in aqueous buffer. It counts as physicochemical.
The nature of data set [17]: Cmax in C57BL/6 mouse at 20 mg/kg, iv by UPLC-MS analysis. The class given is ADME, organism-based. Also on record: dose 20 mg/kg, route intravenous. As to conditions: in vivo. In a few lines:
(§1)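 Female C57BL/6 mice, 22-27 g; single tail-vein injection at 10 or 20 mg/kg (vehicle groups at 0) in EtOH/PPG/PBS pH 7.4 5/45/50 with HβCD 10 mM and 5% DMSO, 4 ml/kg. Blood taken at 5, 15, 30 min, 1, 4, 24 h, one mouse per time point, and at 48 h. EDTA plasma mixed with acetonitrile containing warfarin internal standard; UPLC/MS quantitation by peak-area ratio.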

Data set [18] can be described thus: Tmax in C57BL/6 mouse at 20 mg/kg, iv by UPLC-MS analysis. The class given is ADME, organism-based. The conditions noted are these: in vivo. An outline of the steps: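 Female C57BL/6 mice (22-27 g) received a single tail-vein injection at 4 ml/kg in 5/45/50 EtOH/PPG/PBS (pH 7.4) with 10 mM HβCD and 5% DMSO. Groups were 0, 10 and 20 mg/kg. Blood was drawn retro-orbitally at 5, 15, 30 min, 1, 4, 24 and 48 h into EDTA. Plasma was precipitated with acetonitrile containing 2 uM warfarin as internal standard and quantified by UPLC/MS from the analyte/internal-standard peak-area ratio.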

The species named for data set [19] is Mus musculus. Description: Drug metabolism in C57BL/6 mouse assessed as 4-(5-amino-3-(pyridin-2-yl)-1H-1,2,4-triazol-1-yl)-7-methoxyquinazolin-6-ol formation by qualitative tandem mass spectrometric analysis. As to conditions: in vivo. It counts as ADME, organism-based.
The species named for data set [20] is Mus musculus. Description: Drug metabolism in C57BL/6 mouse assessed as 4-(5-amino-3-(pyridin-2-yl)-1H-1,2,4-triazol-1-yl)quinazoline-6,7,8-triol formation by qualitative tandem mass spectrometric analysis. The class given is ADME, organism-based. The conditions noted are these: in vivo.
The species named for data set [21] is Mus musculus. Description: Drug metabolism in C57BL/6 mouse assessed as (2S,3S,4S,5R,6S)-6-(4-(5-amino-3-(pyridin-2-yl)-1H-1,2,4-triazol-1-yl)-7-methoxyquinazolin-6-yloxy)-3,4,5-trihydroxytetrahydro-2H-pyran-2-carboxylic acid formation by qualitative tandem mass spectrometric analysis. It counts as ADME, organism-based. As to conditions: in vivo.
Data set [22] in a line: Clearance in C57BL/6 mouse at 10 mg/kg, iv. The class given is ADME, organism-based. As to conditions: in vivo. In a few lines:
as §1

Data set [23] is described as follows: Half life in C57BL/6 mouse at 10 mg/kg, iv. It counts as ADME, organism-based. The conditions noted are these: in vivo. In a few lines:
as §1

A short description of data set [24]: Half life in C57BL/6 mouse at 20 mg/kg, iv by UPLC-MS analysis. It counts as ADME, organism-based. As to conditions: in vivo. An outline of the steps:
as §1

The species entered for data set [25] is Mus musculus. Put plainly: Drug level in C57BL/6 mouse treated with 1-(6,7-Dimethoxyquinazolin-4-yl)-3-(pyridin-2-yl)-1H-1,2,4-triazol-5-amine by qualitative tandem mass spectrometric analysis. It counts as ADME, organism-based. The conditions noted are these: in vivo.

The record followed here is ChEMBL document CHEMBL3763144, “Optimization of a Novel Series of Ataxia-Telangiectasia Mutated Kinase Inhibitors as Potential Radiosensitizing Agents” (J Med Chem, 2016).

As to `COc1cc2ncnc(-n3nc(-c4ccccn4)nc3N)c2cc1OC`, the Papp at 0.5 h, 10 µM in data set [1] was 95.9 ×10⁻⁶ cm/s. Further, the half-life in data set [2] was 0.9 h; in data set [3], 0.8 h; in [4], 3.4 h; in data set [5] it was 0.6 h; in data set [16], greater than 48 h; in data set [23] it was 1 h. Besides, the CLint scaled in data set [6] was 61.7 mL/min/kg; in data set [7], 57.8 mL/min/kg; in [8], 6.1 mL/min/kg; in data set [9], 52.5 mL/min/kg. The Stability with Plasma [10] is greater than 48 h; with Plasma [11], 19 h; in the data set with Plasma [12], greater than 48 h; in [13], greater than 48 h; in [14] it was greater than 48 h; in [15], greater than 48 h. Further, the highest level in data set [17] (Cmax) was 4 µM. Also, in [18], the Tmax was 5 min. The Drug metabolism result in the data set filed under Mus musculus [19], in the data set filed under Mus musculus [20] and in the data set filed under Mus musculus [21] was “metabolite_detected” in each case. Also, the clearance in [22] was 2.67 mL/min.
Turning to `COCCOc1cc2c(-n3nc(-c4ccccn4)nc3N)ncnc2cc1OC`, the Papp at 0.5 h, 10 µM in data set [1] turned out to be 196 ×10⁻⁶ cm/s. Besides, the half-life in data set [2] is 2 h; in data set [3], greater than 4 h; in [4], greater than 4 h; in [5], greater than 4 h; in data set [24], 19 h. Further, the CLint scaled in data set [6] is 27.1 mL/min/kg; in data set [7], less than 11.7 mL/min/kg; in [8], less than 5.2 mL/min/kg; in data set [9], less than 8.3 mL/min/kg. For the same compound, the Stability in the data set on Plasma [10] was greater than 48 h; in the data set with Plasma [11] it was greater than 24 h; with Plasma [12], greater than 48 h; in [13], greater than 24 h; in data set [14], greater than 24 h; in data set [15], greater than 24 h. In data set [17], the peak concentration (Cmax) stood at 9.5 µM.
In the case of `COc1cc2ncnc(-n3nc(-c4ccccn4)nc3N)c2cc1O`, in the data set listed under Mus musculus [25], the Drug metabolism result is listed as “metabolite_detected”.
Regarding `Nc1nc(-c2ccccn2)nn1-c1ncnc2c(O)c(O)c(O)cc12`, in the data set listed under Mus musculus [25], the Drug metabolism result was “metabolite_detected”.
On to `COCCOc1cc2ncnc(-n3nc(-c4ccccn4)nc3N)c2cc1OCCOC`, for which the Papp at 0.5 h, 10 µM in [1] is 16.6 ×10⁻⁶ cm/s. Moreover, the half-life in [2] was 2.4 h; in data set [3] it was greater than 4 h; in [4], 1.6 h; in data set [5], greater than 4 h. Also, the CLint scaled in [6] was 22.9 mL/min/kg; in data set [7], less than 11.7 mL/min/kg; in [8], 12.9 mL/min/kg; in data set [9], less than 8.3 mL/min/kg. Moreover, the Stability (with Plasma [10]; in the data set with Plasma [12]; in data set [13]; in [14]; in data set [15]) was greater than 48 h throughout. This compound also displayed a Cmax in data set [17] of 5.8 µM.
Consider `COc1cc2ncnc(-n3nc(-c4ccccn4)nc3N)c2cc1OCCCNC(=O)OC(C)C`, for which the Papp at 0.5 h, 10 µM in data set [1] came out at 432 ×10⁻⁶ cm/s. For the same compound, the half-life was 0.2 h in data set [2], 1 h in data set [3], 1.1 h in data set [4] and greater than 4 h in data set [5]. The CLint scaled in [6] is 329 mL/min/kg; in [7] it was 45.1 mL/min/kg; in [8] it was 18.8 mL/min/kg; in [9] it was less than 7.9 mL/min/kg. The Stability (with Plasma [10]; in the data set with Plasma [11]; in the data set on Plasma [12]; in [13]; in data set [14]; in data set [15]) was greater than 24 h in each case.
As to `COc1cc2ncnc(-n3nc(-c4ccccn4)nc3N)c2cc1O[C@@H]1O[C@H](C(=O)O)[C@@H](O)[C@H](O)[C@H]1O`, the Drug metabolism entry in the data set listed under Mus musculus [25] was “metabolite_detected”.
